For one test, the target named is Integrin alpha-V/beta-3 (Homo sapiens, UniProt P05106+P06756). Description: Displacement of [125I]echistatin from human integrin alphaVbeta3. It is filed as protein-complex assay. The procedure, abridged:
(§1)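 Solid-phase competition binding to αvβ3 and αvβ5 purified from human placenta. Receptors coated overnight at 4 °C (αvβ3 at 500 ng/mL, αvβ5 at 1000 ng/mL) in Tris pH 7.4 buffer with Ca2+, Mg2+ and Mn2+, then blocked with 1% BSA. [125I]echistatin used at 0.05 nM (αvβ3) or 0.1 nM (αvβ5) against test compound from 100 μM to 0.01 nM. Incubation 3 h at room temperature, in triplicate. Nonspecific binding defined with 1 μM unlabeled echistatin. IC50 taken as 50% inhibition of radioligand binding.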
For orientation: Loss of bound radioactivity is the signal in a displacement assay; it reports binding, not function.

A further test has as its target Integrin alpha-V/beta-5 (Homo sapiens, UniProt P06756+P18084). Description: Displacement of [125I]echistatin from human integrin alphaVbeta5. It is filed as protein-complex assay. The method, boiled down:
as §1

The structures appear in SMILES notation.

Chain of Integrin alpha-V/beta-3 (P05106 27-788 limits assumed): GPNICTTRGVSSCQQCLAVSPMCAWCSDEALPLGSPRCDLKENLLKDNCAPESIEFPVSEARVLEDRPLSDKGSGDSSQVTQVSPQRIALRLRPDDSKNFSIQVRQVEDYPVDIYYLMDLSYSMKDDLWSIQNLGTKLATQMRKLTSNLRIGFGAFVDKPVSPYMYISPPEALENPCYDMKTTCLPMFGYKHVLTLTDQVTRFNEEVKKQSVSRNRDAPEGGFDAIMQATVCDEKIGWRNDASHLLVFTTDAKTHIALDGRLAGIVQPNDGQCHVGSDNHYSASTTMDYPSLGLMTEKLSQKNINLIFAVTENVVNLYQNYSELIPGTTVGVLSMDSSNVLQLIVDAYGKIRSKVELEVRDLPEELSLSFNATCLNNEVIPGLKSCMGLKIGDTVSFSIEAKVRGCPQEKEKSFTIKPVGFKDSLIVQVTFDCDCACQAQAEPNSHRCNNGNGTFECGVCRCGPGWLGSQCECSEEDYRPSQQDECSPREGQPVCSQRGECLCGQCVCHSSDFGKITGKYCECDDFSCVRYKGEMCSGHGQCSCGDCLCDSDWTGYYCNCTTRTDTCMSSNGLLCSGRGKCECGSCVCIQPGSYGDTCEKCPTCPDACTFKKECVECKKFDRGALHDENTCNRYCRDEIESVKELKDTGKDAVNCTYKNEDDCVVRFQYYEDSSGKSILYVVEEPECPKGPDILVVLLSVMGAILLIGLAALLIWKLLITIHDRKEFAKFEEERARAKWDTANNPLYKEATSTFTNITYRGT
Chain of Integrin alpha-V/beta-3 (P06756 31-889 limits assumed): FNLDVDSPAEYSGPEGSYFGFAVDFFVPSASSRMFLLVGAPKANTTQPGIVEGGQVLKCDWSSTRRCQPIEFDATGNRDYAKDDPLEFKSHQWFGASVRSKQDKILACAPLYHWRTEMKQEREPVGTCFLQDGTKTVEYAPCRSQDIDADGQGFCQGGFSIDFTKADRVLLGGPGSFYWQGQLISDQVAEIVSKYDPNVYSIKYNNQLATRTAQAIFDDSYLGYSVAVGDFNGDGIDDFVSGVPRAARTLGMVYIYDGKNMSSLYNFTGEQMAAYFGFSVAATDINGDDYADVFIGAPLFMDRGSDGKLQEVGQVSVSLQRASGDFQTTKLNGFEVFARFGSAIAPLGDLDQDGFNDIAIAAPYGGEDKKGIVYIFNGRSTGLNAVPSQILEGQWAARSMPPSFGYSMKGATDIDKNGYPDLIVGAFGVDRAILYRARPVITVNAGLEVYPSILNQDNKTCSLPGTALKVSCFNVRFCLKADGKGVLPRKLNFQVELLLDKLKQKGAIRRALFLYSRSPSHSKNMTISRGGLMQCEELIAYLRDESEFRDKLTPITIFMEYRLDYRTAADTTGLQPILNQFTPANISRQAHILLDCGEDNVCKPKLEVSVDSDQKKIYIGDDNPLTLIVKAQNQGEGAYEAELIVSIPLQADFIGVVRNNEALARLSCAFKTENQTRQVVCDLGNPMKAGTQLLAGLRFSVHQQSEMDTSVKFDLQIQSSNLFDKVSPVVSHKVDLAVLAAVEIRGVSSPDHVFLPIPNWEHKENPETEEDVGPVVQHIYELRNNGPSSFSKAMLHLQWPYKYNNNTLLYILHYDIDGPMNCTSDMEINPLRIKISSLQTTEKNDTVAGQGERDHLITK
Chain of Integrin alpha-V/beta-3 (P06756 891-1048 limits assumed): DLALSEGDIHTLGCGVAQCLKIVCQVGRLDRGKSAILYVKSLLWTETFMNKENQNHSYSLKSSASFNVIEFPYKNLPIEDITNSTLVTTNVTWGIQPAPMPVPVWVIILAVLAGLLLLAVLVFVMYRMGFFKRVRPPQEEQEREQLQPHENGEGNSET
Chain of Integrin alpha-V/beta-5 (P06756 31-889 limits assumed): as the sequence (P06756 31-889 limits assumed) above
Chain of Integrin alpha-V/beta-5 (P06756 891-1048 limits assumed): as the sequence (P06756 891-1048 limits assumed) above
Chain of Integrin alpha-V/beta-5 (P18084 24-799 limits assumed): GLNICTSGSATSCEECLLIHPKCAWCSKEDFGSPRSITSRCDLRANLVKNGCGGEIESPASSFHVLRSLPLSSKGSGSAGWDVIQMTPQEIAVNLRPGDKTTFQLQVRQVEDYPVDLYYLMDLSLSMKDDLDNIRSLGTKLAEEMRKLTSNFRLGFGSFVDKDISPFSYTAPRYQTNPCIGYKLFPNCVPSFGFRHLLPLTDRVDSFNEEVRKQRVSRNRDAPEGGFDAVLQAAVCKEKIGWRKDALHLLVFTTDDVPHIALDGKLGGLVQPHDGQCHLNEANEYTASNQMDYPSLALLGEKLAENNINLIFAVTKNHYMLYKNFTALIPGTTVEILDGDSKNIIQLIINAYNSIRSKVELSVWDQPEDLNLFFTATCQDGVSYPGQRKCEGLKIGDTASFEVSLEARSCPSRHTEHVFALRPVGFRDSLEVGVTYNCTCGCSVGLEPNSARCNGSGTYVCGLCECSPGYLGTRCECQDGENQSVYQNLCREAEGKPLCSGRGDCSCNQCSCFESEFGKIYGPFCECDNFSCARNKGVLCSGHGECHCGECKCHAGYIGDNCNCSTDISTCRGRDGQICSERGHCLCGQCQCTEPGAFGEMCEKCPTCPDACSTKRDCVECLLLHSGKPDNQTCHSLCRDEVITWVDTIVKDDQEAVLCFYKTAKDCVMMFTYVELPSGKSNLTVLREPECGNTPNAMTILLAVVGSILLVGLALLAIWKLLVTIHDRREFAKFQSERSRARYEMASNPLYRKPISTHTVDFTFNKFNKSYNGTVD

As usually defined, the IC50 is the concentration at which inhibition is half-maximal. Regarding `N=C(N)NCCc1cn(CC(=O)N(CC(=O)O)c2ccccc2)nn1`, the half-inhibitory concentration (IC50) on Integrin alpha-V/beta-3 and at Integrin alpha-V/beta-5 was above 10 µM each time.
`NC(N)=NCCCc1cn(CC(=O)N(CC(=O)O)c2ccccc2)nn1`: the IC50 on Integrin alpha-V/beta-3 and at Integrin alpha-V/beta-5 was above 10 µM each time.
As to `N=C(N)N1CCN(CCc2cn(CC(=O)N(CC(=O)O)c3ccccc3)nn2)CC1`, the IC50 at Integrin alpha-V/beta-3 and on Integrin alpha-V/beta-5 was above 10 µM throughout.
On to `NC(N)=NCc1cn(CC(=O)N(CC(=O)O)c2ccccc2)nn1`, for which the IC50 at Integrin alpha-V/beta-3 and on Integrin alpha-V/beta-5 was above 10 µM throughout.
